# The list is not random: actives were taken first. Their share in the collection is about 3.5%.
# rRNA inh HTS: selective bacterial rRNA inhibition in E. coli; E. coli WT GFP vs humanized-ribosome RFP mutants, fluorescence, 24 h; active compounds read low; DMSO median 0, no signal -100; GFP signal change (wild-type ribosome), % (concentration not given with the values); hit rate 1.6% among 350,000; AID 720706;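 active means significant combined selectivity score with lowered wild-type GFP, culture density cut under 30%, mutant RFP and density less affected; inactive means any of these conditions unmet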
# ERAP1 HTS inh: inhibitors of human ERAP1 aminopeptidase. AID 652197. hit rate 0.15% among 340,000. Q9NZ08. recombinant ERAP1, Leu-AMC fluorescence, 60 min. inhibition, % at 10.7 µM;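 active means mean replicate inhibition of at least 30%, or all replicates individually reaching that 30% level; inactive means mean below 30% and not every replicate reaching it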;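 further: 0% = neutral control wells and 100% = L-leucinethiol positive control wells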
# Cneo AK release: Cryptococcus neoformans lysis via adenylate kinase release. lysis activity, % at 15 µM. C. neoformans lysis, adenylate kinase release luminescence, 4 h; normalised: neutral wells 0, clomiphene wells 100. AID 651654. hit rate 0.2% among 360,000;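 active means mean lysis activity across replicates of at least 80%, whatever share of replicates individually reach that level; inactive means mean lysis activity below 80%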
#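 Assay system: log-phase C. neoformans yeast / Quantity: yeast cell density of 5 × 10^6 cells/mL / Medium: fresh YPD growth medium / Compound: single dose / Timing: static 4 h at 37 °C with compound, 1 h detection / Measured by: adenylate kinase release luminescence / Read-out: lysis from increased AK signal / Benchmarks: Clomiphene as positive lysis control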
# PGC1a acetyl inh: PGC1a acetylation modulation, inhibitor mode. U2OS PGC1a acetylation, AlphaScreen anti-acetyl-lysine; with virally co-expressed GCN5 acetyltransferase. hit rate 0.17% among 350,000. inhibition, % at 15.6 µM;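 active means every replicate shows inhibition of at least 40%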;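 further: 0% = neutral control wells and 100% = positive control wells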
# FGF22 binding: FGF22 (human) thermal shift binding; Q9HCT0; recombinant FGF22 thermal shift, SYPRO orange fluorescence; percent of sucrose octasulfate shift, DMSO zero; activity (Tm shift, normalised), % at 9.99 µM; hit rate 1.5% among 340,000;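 active means mean Tm shift, scaled 0 neutral to 100 positive control, at about 1.3% or above, every replicate too, limit read from the data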
# HIV Env fusion: blocks HIV Env-driven cell-cell fusion; hit rate 1.1% among 360,000; AID 651610; HeLa-JRFL Env/CEM21 cell fusion, luciferase; inhibition, % at 12.3 µM;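 active means mean replicate inhibition score of at least 50 and every replicate individually at or above 50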;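 further: 0% = plate neutral controls and 100% = maraviroc near 300 nM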
# * = called active by the depositor; ? = inconclusive; . = no result given; [ ] = remark or other dose.
SMILES,rRNA inh HTS,ERAP1 HTS inh,Cneo AK release,PGC1a acetyl inh,FGF22 binding,HIV Env fusion
Cc1ccc(CN2C(=O)NC(Cc3c[nH]c4ccccc34)C2=O)cc1 (stereo unspecified),.,.,-1,-8,.,15
CCc1ccc(CNC(=O)CC2C(=O)NCCN2Cc2ccccc2F)nc1 (stereo unspecified),0,0,1,-16,0,56*
CNC(=O)C1=C[C@H](c2csc3ccccc23)C[C@H](OCCCCO)O1,.,3,-11,4,0,-8[16.7 µM]
O=C(C1=C(Nc2ccccc2)c2ccccc2S(=O)(=O)N1)c1ccccc1,-19*,3,.,.,0,-18
Cc1cccc(N=N/C(=C\O)C(=O)c2ccc(Br)cc2)c1,7,5,.,-1,0,4
O=S(=O)(Nc1nccs1)c1ccc(NCc2cc(Br)cc(Br)c2O)cc1,-47*,-3,-3,-6,0,-38
Cc1ccnc(NCc2ccc(Br)cc2)c1,1,1,6,8,0,-22
Cc1ccc(C2=NN3C(=O)c4ccccc4C3C2)cc1 (stereo unspecified),-11,-4,.,8,0,-7
COCC(=O)N1[C@H](CO)[C@H](c2ccccc2-c2cccc(C)c2)[C@@H]1C#N,-2,-2,.,-3,0,.
O=C(/C=C/c1ccc(O)cc1)c1ccccc1,3,-1,.,3,1.3*,-75
O=C(Cn1cnc2c(nnn2Cc2ccccc2)c1=O)NCC1CCCO1 (stereo unspecified),3,3,0,3,0,-19
C=CCN1C(=O)/C(=C\C=C2\N(C)c3ccccc3C2(C)C)SC1=S,15,2,.,.,44*,1
COc1ccc(NC(=O)N(C)C[C@@H]2Oc3c(cccc3N(C)C)C(=O)N([C@@H](C)CO)C[C@@H]2C)cc1,0,0,3,9,0,-19[16.7 µM]
COc1ccc(/C=C(\C#N)C(=O)OCC(=O)NCc2ccccc2)cc1,14,0,0,-6,34*,-16
O=C(Oc1ccc(Br)cc1)c1n[nH]c(=O)c2ccccc12,17,-3,.,3,43*,22
CCc1ccc(NC(=O)CSCCO)cc1,3,1,-2,3,0,0
COc1ccccc1CN1C(=O)c2ccccc2[C@](Cc2ccccc2I)(C(=O)NCc2ccccc2)[C@@H]1c1ccc(CO)cc1,.,.,.,7,.,60*[16.7 µM]
CCOC(=O)/C(C(N)=NCc1ccco1)=C(/O)c1ccccc1,.,.,.,.,.,-24
Cc1cc(C(=O)Nc2cccc3c2O[C@H](CN(C)S(=O)(=O)c2ccccc2)[C@H](C)CN([C@H](C)CO)C3=O)n(C)n1,-3,-5,90*,9,0,-5[16.7 µM]
CCN(CC)S(=O)(=O)c1ccc(NC(=O)c2ccc(CN3CCOCC3)cc2)cc1,.,.,0,7,.,64*
CC(C)C[C@@H]1COc2cc(NC3CC3)ccc2S(=O)(=O)N1,9,-2,.,.,0,25
O=C(/C=C\Nc1ccc(S(=O)(=O)Nc2ncccn2)cc1)c1cccc2ccccc12,-20*,4,.,.,0,-39
CC(C)NC(=O)[C@@]1(Cc2ccccc2I)c2ccccc2C(=O)N(Cc2ccccc2C(F)(F)F)[C@H]1c1ccc(CO)cc1,.,-1,-2,-15,0,0[16.7 µM]
Cc1ccc([N+](=O)[O-])cc1S(=O)(=O)Nc1cccc(S(=O)(=O)NC2=NCCC2)c1,0,2,-6,2,45*,0
Cn1c(-c2ccccc2)c[n+]2c1-c1ccccc1C2,22,2,.,.,45*,57*
SMILES,rRNA inh HTS,ERAP1 HTS inh,Cneo AK release,PGC1a acetyl inh,FGF22 binding,HIV Env fusion
COc1cccc(CNC(=O)CN2c3cccc4cccc(c34)S2(=O)=O)c1,-37*,2,-1,4,0,2
Cc1cccc(NC(=O)CCOc2ccccc2)c1C,5,-3,2,0,1,-1
O=C(COC(=O)c1ccc(Cl)nc1)NCCc1ccc(Cl)cc1,4,4,-2,-25,0,-4
C[C@@H]1CN([C@H](C)CO)C(=O)c2c(c3ccccc3n2C)-c2ccccc2CO[C@H]1CN(C)S(=O)(=O)c1cccc(F)c1,1,2,-2,-37,-1,49[16.7 µM]
CCC(=O)N[C@@H]1CC[C@H](CC(=O)NCc2ccc(OC)cc2)O[C@@H]1CO,2,-1,-1,-2,0,-12[16.7 µM]
O=C(C[C@@H]1C=C[C@@H](NC(=O)c2ccccc2)[C@@H](CO)O1)NCc1ccc(Oc2ccccc2)cc1,-3,2,7,-11,0,?
Cc1cc(C)c(C(N)=O)c(NCCc2ccccc2)n1,.,.,2,-4,.,-5
COc1ccccc1CNc1nc(NCCOc2ccccc2Cl)c2sccc2n1,-63,2,6,12,-1,72*
COc1cccc(NC(=O)Cn2c(CCC(=O)O)ccc2-c2cccs2)c1,-3,1,.,11,0,12
CCOC(=O)C(=CNc1ccc(C(F)(F)F)cc1)C(=O)OCC,-23*,.,.,.,0,-19
O=C(/C=C/c1ccc2c(c1)OCCCO2)c1ccccc1O,-33*,-2,.,.,0,-46
COc1cc(NC(=O)COc2ccccc2)c(OC)cc1NC(C)=O,6,-2,-5,.,43*,2
O=C1NC(Cc2ccc(O)cc2)c2nc3ccc(Br)cc3c(=O)n2-c2cc3ccccc3cc21 (stereo unspecified),.,-4,-5,-3,0,-344
FC(F)(F)c1cnc(C(c2ccccn2)c2ncn[nH]2)c(Cl)c1 (stereo unspecified),1,3,.,2,0,-4
C[C@@H]1CN([C@@H](C)CO)C(=O)c2cc(NC(=O)c3ccccc3)ccc2O[C@@H](C)CCCCO[C@@H]1CN(C)Cc1ccc(C(=O)O)cc1,-1,4,0,1,0,-6[16.7 µM]
CN1C=CC=C/C1=C1\SC(=S)N(C2CCCCC2)C1=O,.,.,0,1,.,-8
Cc1ccc(C2=C(CC(=O)O)C(=O)CC2)cc1,.,.,1,.,.,24
C[C@H]1CN([C@@H](C)CO)C(=O)c2c(c3ccccc3n2C)-c2ccccc2CO[C@@H]1CN(C)S(=O)(=O)c1ccc(Cl)cc1,2,4,-3,-2,0,.
COc1ccc(S(=O)(=O)N[C@@H]2CC[C@@H](CC(=O)NCCc3ccncc3)O[C@@H]2CO)cc1,3,1,-3,6,0,58*[16.7 µM]
Cc1ccc(CNC(=O)c2cc(-c3ccccc3)n(Cc3cc(C)no3)n2)cc1,-7,-1,1,-14,0,6
